Measured values taken from article PMC8255191 (European Journal of Medicinal Chemistry, 2021).
Several values for one entry are separate records, joined by “and”; a condition that tells them apart may be missing. Equal entries are not always repeated. Where two headings read alike, the source gives them in different places.

What was measured:
[1] = system: SARS-CoV-2; conditions: SARS-CoV-2, Calu-3; literature value in parenthesis; cited from earlier work
[2] = system: PR8 H1N1; test: Time-of-addition, In Cell Western of hemagglutinin; type: cell-based, Influenza A virus
[3] = Stability towards oxidative stress; type: physicochemical; conditions: 40 mM H2O2 in ethanol, argon atmosphere; data not shown
[4] = system: DENV NS3 and NS5 proteins; type: cell-based, DENV-2; conditions: for expression of NS5 protein: 6i 50 μM (p ≤ 0.0001 at 16 h), Sofosbuvir 100 μM (from 12 h, p ≤ 0.01); for expression of NS3 protein: 6i 50 μM (p ≤ 0.05 at 12 h), Sofosbuvir 100 μM (from 12 h, p ≤ 0.05)
[5] = system: influenza A virus strains PR8 H1N1, pandemic 2009H1N1, avian Ulster H7N1; type: cell-based
[6] = system: ZIKV; test: In vitro resistance selection in Huh7 cells, NS3/NS5 population sequencing; type: cell-based, Zika virus (H/PF/2013)
[7] = system: DENV; test: as above; type: cell-based, Dengue virus serotype 2 (New Guinea C)
[8] = Cytotoxicity, CellTiter-Glo 2.0 luminescent cell viability assay; type: cell-based; conditions: human, Huh7 cells
[9] = system: Dengue, Zika, West Nile and Influenza A viruses; test: Antiviral activity, range over the tested viruses; type: cell-based; conditions: read-out: IC50 (range over viruses)
[10] = ABTS radical decolorization assay; type: physicochemical; conditions: 10 μM-1 mM, 10 min; Fig. 2
Method in brief: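 ABTS radical cation solution, diluted 1:100 in ethanol to an absorbance of 0.70 (±0.02) at 734 nm, serves as the control solution. Test compound or ascorbic acid reference, dissolved in DMSO at 10 μM, 50 μM, 0.1 mM, 0.2 mM, 0.5 mM or 1 mM, is added. A734 is read after exactly 10 min, and %scavenging = [(A0 − As)/A0] × 100, with the control run in each assay.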

[11] = system: DENV-2; conditions: read-out: IC50 DENV-2; cited from earlier work
[12] = system: ZIKV; conditions: read-out: IC50 ZIKV; cited from earlier work
[13] = system: DENV-2; test: Plaque reduction assay; type: cell-based, Dengue virus serotype 2 (New Guinea C); conditions: Dengue virus, DENV2, read-out: DENV-2 IC50
[14] = biological target: ZIKV NS5: full length ZIKV protein (Zika virus, UniProt A0A024B7W1); test: In vitro polymerase assay; type: biochemical; conditions: read-out: IC50 ZIKV NS5, polymerase activity
[15] = biological target: D2 NS5: full length DENV protein (Dengue virus type 2, UniProt P14340); test: In vitro polymerase assay; type: biochemical, dengue 2 virus; conditions: read-out: IC50 D2 NS5, polymerase activity
[16] = biological target: D2pol: polymerase domain of dengue 2 virus (Dengue virus type 2, UniProt P14340); test: In vitro polymerase assay; type: biochemical; conditions: read-out: IC50 D2pol; polymerase activity

ZIKV NS5: full length ZIKV protein, sequence (A0A024B7W1 2521-3423 limits assumed): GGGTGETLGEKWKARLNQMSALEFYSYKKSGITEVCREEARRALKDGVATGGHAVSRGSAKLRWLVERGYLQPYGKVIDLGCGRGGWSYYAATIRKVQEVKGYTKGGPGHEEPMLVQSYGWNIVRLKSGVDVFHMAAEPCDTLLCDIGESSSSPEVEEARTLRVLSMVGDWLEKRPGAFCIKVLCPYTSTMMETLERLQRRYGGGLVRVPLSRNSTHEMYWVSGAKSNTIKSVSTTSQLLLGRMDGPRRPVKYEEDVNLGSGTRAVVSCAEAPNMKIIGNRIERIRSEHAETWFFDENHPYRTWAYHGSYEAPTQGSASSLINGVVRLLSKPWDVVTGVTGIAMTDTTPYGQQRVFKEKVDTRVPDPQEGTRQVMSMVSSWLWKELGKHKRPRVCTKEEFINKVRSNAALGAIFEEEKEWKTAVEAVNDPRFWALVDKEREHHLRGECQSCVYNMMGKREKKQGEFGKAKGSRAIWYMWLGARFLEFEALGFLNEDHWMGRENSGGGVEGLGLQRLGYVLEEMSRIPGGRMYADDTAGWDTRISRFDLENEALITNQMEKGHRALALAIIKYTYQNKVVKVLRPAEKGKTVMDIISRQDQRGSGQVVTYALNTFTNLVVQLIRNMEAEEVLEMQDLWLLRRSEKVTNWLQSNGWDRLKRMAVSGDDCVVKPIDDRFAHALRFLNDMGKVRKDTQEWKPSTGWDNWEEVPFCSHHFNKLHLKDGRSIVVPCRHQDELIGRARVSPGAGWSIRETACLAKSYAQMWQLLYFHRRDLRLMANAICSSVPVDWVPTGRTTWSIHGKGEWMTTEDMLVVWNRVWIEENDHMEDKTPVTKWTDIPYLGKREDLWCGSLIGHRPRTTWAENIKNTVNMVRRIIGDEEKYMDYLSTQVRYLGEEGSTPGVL

## CCC(CC)COC(=O)[C@H](C)N[P@](=O)(OC[C@H]1O[C@@](C#N)(c2ccc3c(N)ncnn23)[C@H](O)[C@@H]1O)Oc1ccccc1 [RMD]
[1]
  IC50: 0.28 µM

## FC(F)(F)c1cccc(Nc2nc(NCCOc3ccccc3)nc3[nH]cnc23)c1 [Compound 6i, N [2]-(2-phenoxyethyl)-N [6]-(3-(trifluoromethyl)phenyl)-9H-purine-2,6-diamine]
[2]
  effect on HA expression: not quite effective
[3]
  stability towards oxidative stress: stable for days
[4]
  expression of NS5 protein: significantly reduced
  expression of NS3 protein: significantly reduced
[4]; 6i 50 μM, 16 h post infection, untreated control 0.726 ± 0.135
  MCC NS3/NS5 (Manders' colocalization coefficient): 0.404 ± 0.106
[4]; 6i 50 μM, 16 h post infection, untreated control 0.752 ± 0.125
  MCC NS5/NS3 (Manders' colocalization coefficient): 0.397 ± 0.101
[5]
  inhibition of viral protein expression: 20–26% and 28–45%
[6]; 6i 15 μM
  dpi (days post infection to 80% CPE): 8 days
[6]; 6i 30 μM
  dpi (days post infection to 80% CPE): 5 days
[6]; 6i 60 μM
  dpi (days post infection to 80% CPE): 5 days
[6]; 6i 120 μM
  dpi (days post infection to 80% CPE): 5 days
[7]; 6i 15 μM
  dpi (days post infection to 80% CPE): 6 days
[7]; 6i 30 μM
  dpi (days post infection to 80% CPE): 7 days
[7]; 6i 60 μM
  dpi (days post infection to 80% CPE): 5 days
[7]; 6i 120 μM
  dpi (days post infection to 80% CPE): 5 days and 9 days
[8]
  CC50: > 200 µM
[9]
  IC50: 0.5 to 5.3 µM
[10]
  radical scavenging activity (% inhibition of the ABTS absorbance at 734 nm): not observed

## COC(=O)c1cccc(Nc2nc(NCCO)nc3[nH]cnc23)c1 [Compound 6e, Methyl 3-((2-((2-hydroxyethyl)amino)-9H-purin-6-yl)amino)benzoate]
[8]
  CC50: > 200 µM

## Fc1cccc(Nc2nc(NCCOc3ccccc3)nc3[nH]cnc23)c1 [Compound 6c, N6-(3-fluorophenyl)-N2-(2-phenoxyethyl)-9H-purine-2,6-diamine]
[8]
  CC50: > 200 µM

## Fc1cccc(/N=N/c2nc(NCCOc3ccccc3)nc3[nH]cnc23)c1 [Compound 11a, 6-((3-fluorophenyl)diazenyl)-N-(2-phenoxyethyl)-9H-purin-2-amine]
[3]
  stability towards oxidative stress: stable for days
[10]
  radical scavenging activity (% inhibition of the ABTS absorbance at 734 nm): not observed

## O=C(O)c1cccc(Nc2nc(NCCOc3ccccc3)nc3[nH]cnc23)c1 [Compound 6m, 3-((2-((2-phenoxyethyl)amino)-9H-purin-6-yl)amino)benzoic acid]
[8]
  CC50: > 200 µM

## CNc1nc(Nc2cccc(C(=O)OC)c2)c2nc[nH]c2n1 [Compound 6d, Methyl 3-((2-(methylamino)-9H-purin-6 yl)amino)benzoate]
[8]
  CC50: > 200 µM

## Oc1ccc(Nc2nc(NCCOc3ccccc3)nc3[nH]cnc23)cc1O [Compound 6j, 4-((2-((2-phenoxyethyl)amino)-9H-purin-6-yl)amino)benzene-1,2-diol]
[8]
  CC50: > 200 µM

## Oc1cccc(Nc2nc(NCCOc3ccccc3)nc3[nH]cnc23)c1 [Compound 3]
[11]
  IC50: 10 µM
[12]
  IC50: 16.7 µM

## CC(C)OC(=O)[C@H](C)N[P@](=O)(OC[C@H]1O[C@@H](n2ccc(=O)[nH]c2=O)[C@](C)(F)[C@@H]1O)Oc1ccccc1 [Sofosbuvir, reference compound]
[4]
  expression of NS5 protein: significantly reduced
  expression of NS3 protein: significantly reduced
[13]
  IC50: 3.8 µM
[8]
  CC50: > 200 µM

## Fc1cccc(NNc2nc(NCCOc3ccccc3)nc3[nH]cnc23)c1 [Compound 10a, 6-(2-(3-fluorophenyl) hydrazinyl)-N-(2-phenoxyethyl)-9H-purin-2-amine]
[3]
  stability towards oxidative stress: quickly converted into 11a
[10]
  radical scavenging activity (% inhibition of the ABTS absorbance at 734 nm): clear concentration-dependent radical scavenging activity

## NC(=O)c1ncn([C@@H]2O[C@H](CO)[C@@H](O)[C@H]2O)n1 [Ribavirin, reference compound]
[8]
  CC50: > 200 µM

## CNc1nc(Nc2cccc(C(=O)O)c2)c2nc[nH]c2n1 [Compound 6l, 3-((2-(methylamino)-9H-purin-6-yl)amino)benzoic acid]
[8]
  CC50: > 200 µM

## CNc1nc(Nc2cccc(C(F)(F)F)c2)c2nc[nH]c2n1 [Compound 6g, N2-methyl-N6-(3-(trifluoromethyl)phenyl)-9H-purine-2,6-diamine]
[8]
  CC50: > 200 µM

## Nc1ncnc2c1ncn2[C@@H]1O[C@H](COP(=O)(O)OP(=O)(O)OP(=O)(O)O)C[C@H]1O [3'dATP]
[14]
  IC50: 1 ± 0.2 µM
[15]
  IC50: 0.32 ± 0.05 µM
[16]
  IC50: 0.27 ± 0.03 µM
